Assays:
Mus musculus = experiment: Immunomodulatory activity in ip dosed BALB/c mouse assessed as reduction in lymphocyte using FITC-conjugated hamster antimouse CD3e antibody by flow cytometry; type: functional
In short: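 Male BALB/c mice given the alcohol form intraperitoneally; peripheral blood taken from posterior vena cava 24 h later, hemolyzed and fixed. CD3+ T and CD45R+ (B220) B cells counted by two-colour flow cytometry. ED50 is the dose lowering lymphocyte count by 50% versus vehicle-treated controls; 5 animals per compound.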

[1] = biological target: Sphingosine 1-phosphate receptor 1 (Homo sapiens, UniProt P21453); experiment: Agonist activity at human S1P1 receptor expressed in human Chem1 cells assessed as intracellular calcium mobilization; type: functional, cell-based
[2] = biological target: Sphingosine 1-phosphate receptor 3 (Homo sapiens, UniProt Q99500); experiment: Agonist activity at human S1P3 receptor expressed in CHO cells assessed as intracellular calcium mobilization; type: functional, cell-based
Rattus norvegicus = experiment: Toxicity in iv dosed Sprague-Dawley rat assessed as reduction in heart rate; type: organism-based; conditions: in vivo
In short: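 Male Sprague-Dawley rats anesthetized with ip pentobarbital sodium (50 mg/kg); phosphate form injected iv over about 30 s at 0.03 to 3 mg/kg. Heart rate counted from R waves of lead II ECG before dosing and 1, 2, 3, 4, 5, 10 and 15 min after. ID50 is the dose lowering heart rate by 50% versus vehicle control; 3-6 animals per compound.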

Sphingosine 1-phosphate receptor 3, sequence (Q99500 whole entry): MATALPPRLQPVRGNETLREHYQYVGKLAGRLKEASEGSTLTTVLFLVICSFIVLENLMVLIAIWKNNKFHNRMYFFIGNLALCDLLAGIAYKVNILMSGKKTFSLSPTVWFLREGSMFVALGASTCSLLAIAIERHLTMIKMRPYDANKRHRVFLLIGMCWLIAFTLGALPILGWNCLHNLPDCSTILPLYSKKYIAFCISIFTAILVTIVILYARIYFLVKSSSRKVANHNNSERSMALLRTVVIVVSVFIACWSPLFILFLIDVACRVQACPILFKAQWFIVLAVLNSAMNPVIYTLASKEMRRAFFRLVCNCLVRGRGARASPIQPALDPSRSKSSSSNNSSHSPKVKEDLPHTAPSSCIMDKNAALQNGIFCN
Sphingosine 1-phosphate receptor 1, sequence (P21453 whole entry): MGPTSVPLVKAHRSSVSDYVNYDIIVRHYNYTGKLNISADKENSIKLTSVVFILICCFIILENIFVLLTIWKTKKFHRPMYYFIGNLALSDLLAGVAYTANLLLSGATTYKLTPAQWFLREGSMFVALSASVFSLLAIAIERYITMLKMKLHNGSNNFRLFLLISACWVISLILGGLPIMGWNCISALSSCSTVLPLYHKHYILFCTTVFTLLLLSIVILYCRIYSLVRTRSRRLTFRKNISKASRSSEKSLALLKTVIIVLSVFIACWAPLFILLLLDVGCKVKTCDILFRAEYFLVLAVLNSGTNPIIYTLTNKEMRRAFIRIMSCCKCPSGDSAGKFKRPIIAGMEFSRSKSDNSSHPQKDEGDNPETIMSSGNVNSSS

EC50 [1] [nM] | EC50 [2] [nM] | Structure (SMILES) | ED50 (Mus musculus) [mg/kg] | ID50 (Rattus norvegicus) [mg/kg]
 |  | NC(CO)(CO)CCc1ccc(-c2ccc(Sc3ccc(C(F)(F)F)cc3)cc2F)cc1 | 0.34 | 
 |  | NC(CO)(CO)CCc1ccc(-c2ccc(Sc3ccccc3)cc2F)cc1 | 0.42 | 
 |  | Cc1ccc(Sc2ccc(-c3ccc(CCC(N)(CO)CO)cc3)c(F)c2)cc1 | 0.05 | 
1.3 | > 1000 | CCCCOc1ccc(-c2ccc(CCC(N)(CO)COP(=O)(O)O)cc2)cc1F (configuration not stated) |  | 
3 | > 1000 | Cc1ccc(Sc2ccc(-c3ccc(CCC(N)(CO)COP(=O)(O)O)cc3)c(F)c2)cc1 (configuration not stated) |  | 
1.8 | 83 | Cc1ccc(Oc2ccc(-c3ccc(CCC(N)(CO)COP(=O)(O)O)cc3)c(F)c2)cc1 (configuration not stated) |  | 0.016
 |  | CCc1ccc(Sc2ccc(-c3ccc(CCC(N)(CO)CO)cc3)c(F)c2)cc1 | 0.04 | 
2 | > 1000 | Cc1cccc(Sc2ccc(-c3ccc(CCC(N)(CO)COP(=O)(O)O)cc3)c(F)c2)c1 (configuration not stated) |  | 0.063
 |  | CCCCCCCCc1ccc(CCC(N)(CO)COP(=O)(O)O)cc1 (configuration not stated) |  | 0.012
 |  | NC(CO)(CO)CCc1ccc(-c2ccc(Sc3ccc(Cl)cc3)cc2F)cc1 | 0.18 | 
 |  | NC(CO)(CO)CCc1ccc(-c2ccc(SCc3ccccc3)cc2F)cc1 | 0.04 | 
 |  | NC(CO)(CO)CCc1ccc(-c2ccc(OCc3ccccc3)cc2F)cc1 | 0.01 | 
21 | > 1000 | NC(CO)(CCc1ccc(-c2ccc(Oc3ccccc3)cc2)cc1)COP(=O)(O)O (configuration not stated) |  | 0.14
3.6 | > 1000 | NC(CO)(CCc1ccc(-c2ccc(Sc3ccccc3)cc2F)cc1)COP(=O)(O)O (configuration not stated) |  | 
 |  | CCCCOc1ccc(-c2ccc(CCC(N)(CO)CO)cc2)cc1F | 0.21 | 
1.2 | > 1000 | CCCCOc1cc(F)c(-c2ccc(CCC(N)(CO)COP(=O)(O)O)cc2)cc1F (configuration not stated) |  | 
1.1 | 4.1 | NC(CO)(CCc1ccc(-c2ccc(OCc3ccccc3)cc2F)cc1)COP(=O)(O)O (configuration not stated) |  | 0.014
4.2 | > 1000 | Cc1ccc(Sc2ccc(-c3ccc(CCC(N)(CO)COP(=O)(O)O)c(Cl)c3)c(F)c2)cc1 (configuration not stated) |  | 0.016
 |  | NC(CO)(CO)CCc1ccc(-c2ccc(Oc3ccccc3)cc2)cc1 | 0.25 | 
1.1 | > 1000 | CCCCCc1ccc(-c2ccc(CCC(N)(CO)COP(=O)(O)O)cc2)c(F)c1 (configuration not stated) |  | 
0.81 | > 1000 | CCCCOc1ccc(-c2ccc(CCC(N)(CO)COP(=O)(O)O)cc2)cc1 (configuration not stated) |  | 0.008
0.53 | 51 | CCCCOc1ccc(-c2ccc(CCC(N)(CO)COP(=O)(O)O)cc2)c(F)c1.F (configuration not stated) |  | 0.009
 |  | CC(C)c1ccc(Sc2ccc(-c3ccc(CCC(N)(CO)CO)cc3)c(F)c2)cc1 | 0.15 | 
 |  | COc1ccc(Sc2ccc(-c3ccc(CCC(N)(CO)CO)cc3)c(F)c2)cc1 | 0.28 | 

EC50 [1] [nM] | EC50 [2] [nM] | Structure (SMILES) | ED50 (Mus musculus) [mg/kg] | ID50 (Rattus norvegicus) [mg/kg]
 |  | Cc1ccc(Sc2ccc(-c3ccc(CCC(N)(CO)CO)c(Cl)c3)c(F)c2)cc1 | 0.04 | 
 |  | COc1cccc(Sc2ccc(-c3ccc(CCC(N)(CO)CO)cc3)c(F)c2)c1 | 0.11 | 
 |  | NC(CO)(CO)CCc1ccc(-c2ccc(Sc3cccc(F)c3)cc2F)cc1 | 0.16 | 
 |  | NC(CO)(CO)CCc1ccc(-c2ccc(Oc3ccccc3)cc2)cc1Cl | 0.16 | 
 |  | NC(CO)(CO)CCc1ccc(-c2ccc(OCc3ccccc3)cc2)cc1Cl | 0.13 | 
 |  | CCCCOc1ccc(-c2ccc(CCC(N)(CO)CO)c(Cl)c2)cc1 | 0.08 | 
 |  | NC(CO)(CO)CCc1ccc(-c2ccc(Sc3ccc(F)cc3)cc2F)cc1 | 0.07 | 
 |  | CCCCCCCCc1ccc(CCC(N)(CO)CO)cc1 [FINGOLIMOD] | 0.02 | 
 |  | NC(CO)(CO)CCc1ccc(-c2ccc(SCc3ccccc3)cc2)cc1Cl | 0.08 | 
 |  | CCCCOc1ccc(-c2ccc(CCC(N)(CO)CO)cc2)c(C)c1 | 3.4 | 
 |  | Cc1ccc(Oc2ccc(-c3ccc(CCC(N)(CO)CO)cc3)c(F)c2)cc1 | 0.04 | 
3.1 | > 1000 | CCCCOc1ccc(-c2ccc(CCC(N)(CO)COP(=O)(O)O)cc2)cc1Cl (configuration not stated) |  | 
 |  | Cc1cccc(Sc2ccc(-c3ccc(CCC(N)(CO)CO)cc3)c(F)c2)c1 | 0.13 | 
0.62 | > 1000 | CCCCOc1ccc(-c2ccc(CCC(N)(CO)COP(=O)(O)O)c(Cl)c2)cc1 (configuration not stated) |  | 0.013
1.6 | 13 | NC(CO)(CCc1ccc(-c2ccc(OCc3ccccc3)cc2)cc1Cl)COP(=O)(O)O (configuration not stated) |  | 0.017
0.84 | 4.9 | NC(CO)(CCc1ccc(-c2ccc(SCc3ccccc3)cc2F)cc1)COP(=O)(O)O (configuration not stated) |  | 0.008
 |  | CCCCCc1ccc(-c2ccc(CCC(N)(CO)CO)c(Cl)c2)cc1 | 0.11 | 
0.64 | > 1000 | CCCCCc1ccc(-c2ccc(CCC(N)(CO)COP(=O)(O)O)c(Cl)c2)cc1 (configuration not stated) |  | 
 |  | CCCCOc1ccc(-c2ccc(CCC(N)(CO)CO)cc2)c(F)c1 | 0.06 | 
 |  | CCCCOc1ccc(-c2ccc(CCC(N)(CO)CO)cc2)cc1 | 0.22 | 
 |  | CCCCCc1ccc(-c2ccc(CCC(N)(CO)CO)cc2)c(F)c1 | 0.1 | 
 |  | CCCCOc1ccc(-c2ccc(CCC(N)(CO)CO)cc2)cc1Cl | 1.3 | 
 |  | CCCCOc1cc(F)c(-c2ccc(CCC(N)(CO)CO)cc2)cc1F | 0.15 | 
4.7 | > 1000 | NC(CO)(CCc1ccc(-c2ccc(Oc3ccccc3)cc2)cc1Cl)COP(=O)(O)O (configuration not stated) |  | 0.087

— ChEMBL document CHEMBL1156200, “Removal of sphingosine 1-phosphate receptor-3 (S1P(3)) agonism is essential, but inadequate to obtain immunomodulating 2-aminopropane-1,3-diol S1P(1) agonists with reduced effect on heart rate” (J Med Chem, 2010)
